Measured values published in ChEMBL document CHEMBL5325420, “Discovery of a spirocyclic 3-bromo-4,5-dihydroisoxazole covalent inhibitor of hGAPDH with antiproliferative activity against pancreatic cancer cells” (Eur J Med Chem, 2023).
Activity calls are given as the source filed them. The calls are words filed in the database; no cut-off is given here.

What was measured:
[1] = molecular target: Glyceraldehyde-3-phosphate dehydrogenase (Homo sapiens) (UniProt P04406); experiment: Covalent inhibition of human recombinant his tagged GAPDH expressed in Escherichia coli at 100 uM measured after 3 hrs by spectrophotometric analysis relative to control
Summary of the method: (§1)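 His-tagged hGAPDH from E. coli, 2 μM, preincubated at 25 °C with 10, 50 or 100 μM inhibitor for 30 min or 3 h in 10 mM TEA, 5 mM EDTA, 10 mM arsenate, pH 7.6. Residual activity of aliquots (enzyme 30–50 nM) measured with 1.5 mM NAD+, 100 μM DL-GAP, NADH at 340 nm, 25 °C. Relative to untreated enzyme; independent duplicates, mean ± SD.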

[2] = molecular target: Glyceraldehyde-3-phosphate dehydrogenase (Homo sapiens) (UniProt P04406); experiment: Covalent inhibition of human recombinant his tagged GAPDH expressed in Escherichia coli at 50 uM measured after 30 mins by spectrophotometric analysis relative to control; summary of the method: as §1
PaCa-44 [3] = experiment: Antiproliferative activity against human PaCa-44 cells assessed as reduction in cell growth at 100 uM incubated for 48 hrs by crystal violet staining based analysis; type: functional
Summary of the method: (§2)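 PDAC lines and normal fibroblasts in DMEM-Glutamax, 10% FBS, 50 μg/ml gentamicin, 37 °C, 5% CO2. Seeded 5×10^3 cells/well for PDAC lines and 8×10^3 cells/well for fibroblasts. After 24 h, treated 48 h with 1–100 μM from 100 mM DMSO stocks. Crystal Violet read at A595, normalized to untreated cells. Mean ± SD (n = 4).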

[4] = molecular target: Glyceraldehyde-3-phosphate dehydrogenase (Homo sapiens) (UniProt P04406); experiment: Inhibition of human recombinant his tagged GAPDH expressed in Escherichia coli at 10 uM incubated for 48 hrs relative to control
Summary of the method: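 Recombinant hGAPDH, 2 μM, with 10 μM inhibitor for 48 h at 37 °C in TEA/EDTA buffer, pH 7.6. Residual activity measured by the arsenate/NAD+/GAP assay, NADH at 340 nm, 25 °C. Expressed versus untreated enzyme; independent duplicates, mean ± SD.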

[5] = molecular target: Glyceraldehyde-3-phosphate dehydrogenase (Homo sapiens) (UniProt P04406); experiment: Inhibition of recombinant his tagged-GAPDH in human PANC-1 cells expressed in Escherichia coli at 100 uM relative to control
[6] = molecular target: Glyceraldehyde-3-phosphate dehydrogenase (Homo sapiens) (UniProt P04406); experiment: Binding affinity to human recombinant his tagged GAPDH expressed in Escherichia coli assessed as pseudo first order reaction at 2 mM at pH 7 in presence of beta mercaptoethanol measured for 1 hr by HPLC method
[7] = molecular target: Glyceraldehyde-3-phosphate dehydrogenase (Homo sapiens) (UniProt P04406); experiment: Binding affinity to human recombinant his tagged GAPDH expressed in Escherichia coli assessed as absolute rate constant at 2 mM at pH 7 in presence of beta mercaptoethanol measured for 1 hr by HPLC method
[8] = molecular target: Glyceraldehyde-3-phosphate dehydrogenase (Homo sapiens) (UniProt P04406); experiment: Binding affinity to human recombinant his tagged GAPDH expressed in Escherichia coli assessed elimination of racker band at measured after 30 hrs by spectrophotometric analysis
Summary of the method: (§3)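 Racker band loss. 100 μM His-tagged hGAPDH (expressed in E. coli) with 200 μM inhibitor in 10 mM TEA, 5 mM EDTA, 10 mM KH2PO4, pH 7.6. Absorbance at 340 nm followed until reaction completion; traces fitted to a kinetic equation.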

[9] = molecular target: Glyceraldehyde-3-phosphate dehydrogenase (Homo sapiens) (UniProt P04406); experiment: Binding affinity to human recombinant his tagged GAPDH expressed in Escherichia coli assessed as time constant at 200 uM measured after 30 hrs by spectrophotometric analysis; summary of the method: as §3
[10] = molecular target: Glyceraldehyde-3-phosphate dehydrogenase (Homo sapiens) (UniProt P04406); experiment: Covalent inhibition of human recombinant his tagged GAPDH expressed in Escherichia coli at 10 uM measured after 30 mins by spectrophotometric analysis relative to control; summary of the method: as §1
[11] = molecular target: Glyceraldehyde-3-phosphate dehydrogenase (Homo sapiens) (UniProt P04406); experiment: Binding affinity to human recombinant his tagged GAPDH expressed in Escherichia coli assessed elimination of racker band measured within 1 min by spectrophotometric analysis; summary of the method: as §3
[12] = molecular target: Glyceraldehyde-3-phosphate dehydrogenase (Homo sapiens) (UniProt P04406); experiment: Binding affinity to human recombinant his tagged GAPDH expressed in Escherichia coli assessed as time constant at 200 uM measured after 1 min by spectrophotometric analysis; summary of the method: as §3
PaCa-3 = experiment: Antiproliferative activity against human PaCa-3 cells assessed as reduction in cell growth at 1 to 100 uM incubated for 48 hrs by crystal violet staining based analysis; type: functional; details: dose 1-100 µM; summary of the method: as §2
PaCa-44 [13] = experiment: Antiproliferative activity against human PaCa-44 cells assessed as reduction in cell growth at 1 to 100 uM incubated for 48 hrs by crystal violet staining based analysis; type: functional; details: dose 1-100 µM; summary of the method: as §2
PANC-1 [14] = experiment: Antiproliferative activity against human PANC-1 cells assessed as reduction in cell growth at 1 to 100 uM incubated for 48 hrs by crystal violet staining based analysis; type: functional; details: dose 1-100 µM; summary of the method: as §2
MIA PaCa-2 [15] = experiment: Antiproliferative activity against human MIA PaCa-2 cells assessed as reduction in cell growth at 1 to 100 uM incubated for 48 hrs by crystal violet staining based analysis; type: functional; details: dose 1-100 µM; summary of the method: as §2
Fibroblast = experiment: Antiproliferative activity against human Fibroblast assessed as reduction in cell growth at high concentration incubated for 48 hrs by crystal violet staining based analysis relative to control; type: functional; set-up: scale not given: the % may be the effect or the level left; summary of the method: as §2
[16] = Antiproliferative activity in human PaCa-3 cells habouring wild type p53 assessed as decrease in cell growth at 5 uM measured after 48 hrs by Crystal violet staining based analysis relative to control; type: functional; set-up: scale not given: the % may be the effect or the level left
Summary of the method: (§4)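 PaCa-3 (wt p53) and mutant-p53 PDAC lines exposed 48 h to 5 or 10 μM. Growth by Crystal Violet staining, each line normalized to its own untreated control. Mean ± SD, n = 4.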

PANC-1 [17] = experiment: Antiproliferative activity in human PANC-1 cells habouring p53 mutant/R273H assessed as decrease in cell growth at 10 uM measured after 48 hrs by Crystal violet staining based analysis; type: functional; summary of the method: as §4
MIA PaCa-2 [18] = experiment: Antiproliferative activity in human MIA PaCa-2 cells habouring p53 mutant/R248W assessed as decrease in cell growth at 10 uM measured after 48 hrs by Crystal violet staining based analysis; type: functional; summary of the method: as §4
PaCa-44 [19] = experiment: Antiproliferative activity in human PaCa-44 cells habouring p53 mutant/C176S assessed as decrease in cell growth at 10 uM measured after 48 hrs by Crystal violet staining based analysis; type: functional; summary of the method: as §4
[20] = Antiproliferative activity in human PaCa-3 cells measured after 48 hrs by Crystal violet staining based analysis; type: functional, cell-based; details: Paca3, 48 h
Summary of the method: (§5)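 IC50 from Crystal Violet growth curves. Cells in DMEM-Glutamax with 10% FBS, seeded, then exposed after 24 h to 1–100 μM for 48 h. A595 normalized to untreated cells. Three independent experiments.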

[21] = Antiproliferative activity in human PaCa-44 cells measured after 48 hrs by Crystal violet staining based analysis; type: functional, cell-based; details: PaCa-44, 48 h; summary of the method: as §5
PANC-1 [22] = experiment: Antiproliferative activity in human PANC-1 cells measured after 48 hrs by Crystal violet staining based analysis; type: functional, cell-based; details: PANC-1, 48 h; summary of the method: as §5
MIA PaCa-2 [23] = experiment: Antiproliferative activity in human MIA PaCa-2 cells measured after 48 hrs by Crystal violet staining based analysis; type: functional, cell-based; details: MIA PaCa-2, 48 h; summary of the method: as §5
[24] = molecular target: Glyceraldehyde-3-phosphate dehydrogenase (Homo sapiens) (UniProt P04406); experiment: Inhibition of recombinant his tagged-GAPDH in human PaCa-44 cells expressed in Escherichia coli at 100 uM relative to control
[25] = molecular target: Glyceraldehyde-3-phosphate dehydrogenase (Homo sapiens) (UniProt P04406); experiment: Inhibition of recombinant his tagged-GAPDH in human PaCa-3 cells expressed in Escherichia coli at 100 uM relative to control
[26] = molecular target: Glyceraldehyde-3-phosphate dehydrogenase (Homo sapiens) (UniProt P04406); experiment: Covalent inhibition of human recombinant his tagged GAPDH expressed in Escherichia coli assessed as residual activity at 100 uM measured after 3 hrs by spectrophotometric analysis; summary of the method: as §1

Chain of Glyceraldehyde-3-phosphate dehydrogenase (Homo sapiens) (P04406 2-335 limits assumed): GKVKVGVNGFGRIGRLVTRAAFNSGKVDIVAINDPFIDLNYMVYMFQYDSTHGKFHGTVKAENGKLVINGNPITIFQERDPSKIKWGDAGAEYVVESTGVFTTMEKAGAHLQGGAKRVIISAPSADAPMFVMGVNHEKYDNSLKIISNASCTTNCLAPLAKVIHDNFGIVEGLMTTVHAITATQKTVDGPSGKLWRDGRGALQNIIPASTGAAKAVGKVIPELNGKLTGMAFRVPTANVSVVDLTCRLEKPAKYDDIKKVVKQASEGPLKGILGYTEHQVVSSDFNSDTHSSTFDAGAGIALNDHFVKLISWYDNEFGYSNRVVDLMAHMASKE

O=C(O)c1ccc2c(c1)CCCC21CC(Br)=NO1 (centres undefined)
inhibition [1]: 40% | inhibition [2]: 100% | Activity (PaCa-44 [3]): Active | inhibition [4]: 40% | inhibition [5]: 30% | K [6]: < 1 10^-8/s | K [7]: < 1 10^-8/M/s

BrC1=NOC(c2ccccc2)C1 (centres undefined)
inhibition [1]: 40% | inhibition [8]: inactive | K [9]: 908 min | K [6]: 6.62 10^-5/s | K [7]: 1.1 10^-4/M/s

BrC1=NOC2(CCCc3ccccc32)C1 (centres undefined)
inhibition [1]: 40% | inhibition [2]: 100% | inhibition [10]: 100% | inhibition [11]: Active | K [12]: 0.2 min | Activity (PaCa-3): Active | Activity (PaCa-44 [13]): Active | Activity (PANC-1 [14]): Active | Activity (MIA PaCa-2 [15]): Active | Activity (Fibroblast): 20% | Activity [16]: 42% | Activity (PANC-1 [17]): Active | Activity (MIA PaCa-2 [18]): Active | Activity (PaCa-44 [19]): Active | IC50 [20]: 4.69 µM | IC50 [21]: 16.2 µM | IC50 (PANC-1 [22]): 21.7 µM | IC50 (MIA PaCa-2 [23]): 15.2 µM | inhibition [4]: 100% | inhibition [5]: 100% | inhibition [24]: 100% | inhibition [25]: 100% | K [6]: 5.25 10^-6/s | K [7]: 8.75 10^-6/M/s

O=S(=O)(O)c1ccc(C2CC(Br)=NO2)cc1 (centres undefined)
inhibition [1]: 20%

Oc1ccc(C2CC(Br)=NO2)cc1 (centres undefined)
inhibition [1]: 40%

O=C(O)c1cccc(C2CC(Br)=NO2)c1 (centres undefined)
inhibition [1]: 20%

O=C(O)c1ccc(C2CC(Br)=NO2)cc1 (centres undefined)
inhibition [1]: 40% | K [6]: 1.11 10^-6/s | K [7]: 1.84 10^-6/M/s

BrC1=NOC(c2cccs2)C1 (centres undefined)
inhibition [26]: inactive

BrC1=NOC(c2ccc(-c3nnn[nH]3)cc2)C1 (centres undefined)
inhibition [26]: inactive

CC(C)[C@H]1CC[C@@]2(CO2)[C@H]2C(=O)OCC(C(=O)O)=C[C@H]12
K [12]: 0.701 min

C=CC(=O)N1CCC[C@@H](n2nc(-c3ccc(Oc4ccccc4)cc3)c3c(N)ncnc32)C1
K [7]: 10.4 10^-4/M/s

O=C(O)c1ccc(C2CC(Br)=NO2)s1 (centres undefined)
inhibition [1]: 20%

NS(=O)(=O)c1ccc(C2CC(Br)=NO2)cc1 (centres undefined)
inhibition [26]: inactive

O=C(O)c1ccccc1C1CC(Br)=NO1 (centres undefined)
inhibition [26]: inactive
